# Laboratory results: ChEMBL document CHEMBL1828538, “Synthesis and pharmacological evaluation of indole-based sigma receptor ligands” (Eur J Med Chem, 2011)
# Active and inactive are the calls of the source. No cut-off for these calls is given here.
# Legend:
# [1] = target: T1, Glycine receptor subunit alpha-1 (Homo sapiens) (UniProt P23415); experiment: Displacement of radioligand from strychnine sensitive glycine receptor assessed as 50% receptor inhibition at 10^-7 M
# T1 sequence (whole entry): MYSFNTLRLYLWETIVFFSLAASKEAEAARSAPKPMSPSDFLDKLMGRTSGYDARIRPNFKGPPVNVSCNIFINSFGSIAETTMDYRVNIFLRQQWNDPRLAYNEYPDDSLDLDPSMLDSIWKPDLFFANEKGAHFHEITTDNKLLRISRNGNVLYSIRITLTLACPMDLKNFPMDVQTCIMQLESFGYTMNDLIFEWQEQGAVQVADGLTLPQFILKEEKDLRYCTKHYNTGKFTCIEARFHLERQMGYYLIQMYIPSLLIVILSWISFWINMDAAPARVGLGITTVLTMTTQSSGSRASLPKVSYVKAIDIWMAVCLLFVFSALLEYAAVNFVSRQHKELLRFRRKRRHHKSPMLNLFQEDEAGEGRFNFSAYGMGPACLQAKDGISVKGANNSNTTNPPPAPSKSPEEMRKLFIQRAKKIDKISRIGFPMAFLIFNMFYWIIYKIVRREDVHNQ
# Outline: (§1)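 Part of a contracted (NovaScreen) panel of 64 radioligand/enzyme assays, with the test compound run at 10⁻⁵ M and 10⁻⁷ M. Each assay was scored by whether radioligand displacement exceeded 50% at each concentration.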
# [2] = target: T2, Muscarinic acetylcholine receptor M1 (Homo sapiens) (UniProt P11229); experiment: Displacement of radioligand from muscarinic M1 receptor assessed as 50% receptor inhibition at 10^-5 M; outline: as §1
# T2 sequence (whole entry): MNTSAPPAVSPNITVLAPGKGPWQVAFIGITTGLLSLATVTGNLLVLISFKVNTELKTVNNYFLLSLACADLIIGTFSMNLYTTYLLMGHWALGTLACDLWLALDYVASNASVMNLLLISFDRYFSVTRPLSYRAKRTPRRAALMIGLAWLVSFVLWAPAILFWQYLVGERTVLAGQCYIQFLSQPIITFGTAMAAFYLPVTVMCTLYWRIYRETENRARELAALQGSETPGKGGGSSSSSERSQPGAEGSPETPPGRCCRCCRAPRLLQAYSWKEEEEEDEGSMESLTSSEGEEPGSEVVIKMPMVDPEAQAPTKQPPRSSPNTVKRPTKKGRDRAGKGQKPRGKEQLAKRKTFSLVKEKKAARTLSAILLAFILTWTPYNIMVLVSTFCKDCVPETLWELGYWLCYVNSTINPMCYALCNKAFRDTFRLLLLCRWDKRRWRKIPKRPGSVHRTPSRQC
# [3] = Displacement of radioligand from sodium channel site 2 assessed as 50% receptor inhibition at 10^-5 M; outline: as §1
# D(2) dopamine receptor = D(2) dopamine receptor (Homo sapiens, UniProt P14416); experiment: Displacement of [3H]YM-09151-2 from human D2 receptor expressed in CHO cells; type: cell-based
# Outline: (§2)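 CHOp-D2 or CHOp-D3 cells were labelled with 0.2–0.5 nM [3H]YM-09151-2, and nonspecific binding was set with 1 μM chlorpromazine. Ki was from standard competition conditions, as mean ± SEM of replicate assays.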
# [4] = Displacement of radioligand from adrenergic alpha1 receptor assessed as 50% receptor inhibition at 10^-5 M; outline: as §1
# [5] = target: T2, Muscarinic acetylcholine receptor M1 (Homo sapiens); experiment: Displacement of radioligand from muscarinic M1 receptor assessed as 50% receptor inhibition at 10^-7 M; outline: as §1
# [6] = Displacement of radioligand from BZT-sensitive L-type calcium channel assessed as 50% receptor inhibition at 10^-5 M; outline: as §1
# [7] = target: Cannabinoid receptor 2 (Homo sapiens) (UniProt P34972); experiment: Displacement of radioligand from cannabinoid CB2 receptor assessed as 50% receptor inhibition at 10^-7 M; outline: as §1
# [8] = Displacement of radioligand from muscarinic receptor assessed as 50% receptor inhibition at 10^-5 M; outline: as §1
# D(3) dopamine receptor = D(3) dopamine receptor (Homo sapiens, UniProt P35462); experiment: Displacement of [3H]YM-09151-2 from human D3 receptor expressed in CHO cells; type: cell-based; outline: as §2
# [9] = target: Sodium-dependent noradrenaline transporter (Homo sapiens, UniProt P23975); experiment: Displacement of [125I]RTI-55 from human NET expressed in HEK293 cells; type: cell-based
# Outline: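 Nonspecific binding was defined with 5 μM mazindol. Ki was determined under standard conditions and reported as mean ± SEM of replicate assays. A value >10000 nM means less than 30% radioligand displacement at that concentration.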
# [10] = Displacement of radioligand from adrenergic beta1 receptor assessed as 50% receptor inhibition at 10^-5 M; outline: as §1
# [11] = Displacement of radioligand from adrenergic beta1 receptor assessed as 50% receptor inhibition at 10^-7 M; outline: as §1
# [12] = target: T3, 5-hydroxytryptamine receptor 1A (Homo sapiens, UniProt P08908); experiment: Displacement of [3H]8-OH-DPAT from human 5HT1A receptor expressed in HEK cells; type: cell-based, HEK293
# T3 sequence (P08908 whole entry): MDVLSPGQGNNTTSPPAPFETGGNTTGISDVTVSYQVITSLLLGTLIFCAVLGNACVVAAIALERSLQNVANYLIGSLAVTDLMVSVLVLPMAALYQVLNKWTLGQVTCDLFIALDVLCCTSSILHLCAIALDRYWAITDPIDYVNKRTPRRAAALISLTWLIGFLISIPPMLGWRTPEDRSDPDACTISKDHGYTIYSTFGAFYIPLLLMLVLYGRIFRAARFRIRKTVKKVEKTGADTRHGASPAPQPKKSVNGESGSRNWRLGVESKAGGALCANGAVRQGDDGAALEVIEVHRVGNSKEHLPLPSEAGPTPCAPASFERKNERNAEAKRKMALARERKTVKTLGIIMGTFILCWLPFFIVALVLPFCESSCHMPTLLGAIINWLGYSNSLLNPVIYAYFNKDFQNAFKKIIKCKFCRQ
# Outline: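 Assay used HEK-h5-HT1A cells with 0.5 nM [3H]8-OH-DPAT, and nonspecific binding defined by 1 μM dihydroergotamine. Ki came from standard competition conditions, as mean ± SEM of replicate assays.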
# [13] = target: Histamine H1 receptor (Homo sapiens) (UniProt P35367); experiment: Displacement of radioligand from histamine H1 receptor assessed as 50% receptor inhibition at 10^-7 M; outline: as §1
# Sequence of Histamine H1 receptor (Homo sapiens) (P35367 whole entry): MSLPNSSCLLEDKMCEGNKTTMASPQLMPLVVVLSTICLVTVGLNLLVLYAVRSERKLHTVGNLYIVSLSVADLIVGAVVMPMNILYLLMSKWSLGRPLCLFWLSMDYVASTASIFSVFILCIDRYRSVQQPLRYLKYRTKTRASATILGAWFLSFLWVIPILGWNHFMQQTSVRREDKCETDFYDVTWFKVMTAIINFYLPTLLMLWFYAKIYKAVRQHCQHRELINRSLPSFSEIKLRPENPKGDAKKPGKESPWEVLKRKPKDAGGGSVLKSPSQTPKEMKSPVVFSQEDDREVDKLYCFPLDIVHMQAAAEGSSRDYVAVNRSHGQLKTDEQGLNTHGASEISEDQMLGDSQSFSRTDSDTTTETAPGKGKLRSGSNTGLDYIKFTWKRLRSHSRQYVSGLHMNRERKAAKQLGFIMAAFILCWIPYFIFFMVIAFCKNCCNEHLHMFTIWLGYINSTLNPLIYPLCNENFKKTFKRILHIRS
# Sequence of Sodium-dependent noradrenaline transporter (P23975 whole entry): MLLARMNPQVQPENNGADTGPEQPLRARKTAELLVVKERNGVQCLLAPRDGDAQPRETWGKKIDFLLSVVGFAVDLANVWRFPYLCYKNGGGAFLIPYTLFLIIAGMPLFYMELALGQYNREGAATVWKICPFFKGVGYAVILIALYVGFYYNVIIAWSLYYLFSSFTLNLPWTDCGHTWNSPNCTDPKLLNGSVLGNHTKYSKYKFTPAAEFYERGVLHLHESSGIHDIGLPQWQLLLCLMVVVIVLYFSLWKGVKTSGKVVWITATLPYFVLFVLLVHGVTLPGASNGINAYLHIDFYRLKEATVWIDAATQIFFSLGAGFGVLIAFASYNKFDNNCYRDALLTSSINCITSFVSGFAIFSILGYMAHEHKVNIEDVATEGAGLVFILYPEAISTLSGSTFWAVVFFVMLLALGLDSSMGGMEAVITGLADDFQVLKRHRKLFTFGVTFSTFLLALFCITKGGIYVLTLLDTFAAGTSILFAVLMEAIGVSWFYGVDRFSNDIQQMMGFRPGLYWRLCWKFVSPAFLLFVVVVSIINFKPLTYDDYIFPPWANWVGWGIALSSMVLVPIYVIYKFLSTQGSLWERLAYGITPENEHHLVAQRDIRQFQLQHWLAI
# Sequence of D(2) dopamine receptor (P14416 whole entry): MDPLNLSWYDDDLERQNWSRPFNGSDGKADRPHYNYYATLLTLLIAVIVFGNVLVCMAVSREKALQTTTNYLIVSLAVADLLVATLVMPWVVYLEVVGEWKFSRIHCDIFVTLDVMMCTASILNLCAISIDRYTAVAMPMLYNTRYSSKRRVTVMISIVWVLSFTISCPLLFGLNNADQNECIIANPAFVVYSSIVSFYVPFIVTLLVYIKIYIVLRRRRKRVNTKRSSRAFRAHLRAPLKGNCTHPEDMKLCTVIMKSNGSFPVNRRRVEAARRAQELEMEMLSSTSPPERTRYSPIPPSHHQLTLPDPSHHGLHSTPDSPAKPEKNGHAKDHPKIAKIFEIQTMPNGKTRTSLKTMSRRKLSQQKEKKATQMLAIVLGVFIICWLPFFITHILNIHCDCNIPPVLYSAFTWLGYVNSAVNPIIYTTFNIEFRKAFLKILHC
# Sequence of Cannabinoid receptor 2 (Homo sapiens) (P34972 whole entry): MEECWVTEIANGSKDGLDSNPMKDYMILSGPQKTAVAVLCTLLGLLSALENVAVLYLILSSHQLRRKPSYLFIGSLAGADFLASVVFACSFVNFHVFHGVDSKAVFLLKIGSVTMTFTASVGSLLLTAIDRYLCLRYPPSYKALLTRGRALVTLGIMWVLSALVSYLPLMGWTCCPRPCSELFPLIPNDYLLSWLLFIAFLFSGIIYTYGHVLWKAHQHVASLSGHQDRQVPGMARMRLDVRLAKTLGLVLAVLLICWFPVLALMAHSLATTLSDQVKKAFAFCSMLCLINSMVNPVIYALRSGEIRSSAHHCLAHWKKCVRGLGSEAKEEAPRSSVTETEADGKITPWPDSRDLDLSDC
# Sequence of D(3) dopamine receptor (P35462 whole entry): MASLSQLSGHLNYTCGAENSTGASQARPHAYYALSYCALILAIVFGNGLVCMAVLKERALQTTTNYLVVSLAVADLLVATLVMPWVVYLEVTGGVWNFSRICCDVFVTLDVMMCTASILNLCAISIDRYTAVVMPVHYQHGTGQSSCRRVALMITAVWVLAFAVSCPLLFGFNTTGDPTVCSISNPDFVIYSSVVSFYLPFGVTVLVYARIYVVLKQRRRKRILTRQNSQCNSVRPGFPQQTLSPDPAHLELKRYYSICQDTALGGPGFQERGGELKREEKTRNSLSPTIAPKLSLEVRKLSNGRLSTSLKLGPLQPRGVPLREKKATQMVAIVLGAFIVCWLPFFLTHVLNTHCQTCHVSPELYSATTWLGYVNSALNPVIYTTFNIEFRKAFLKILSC
smiles,measurement,setting,value
COc1cc2c(cc1OC)CN(CCCCn1cc(-c3ccc(F)cc3)c3ccccc31)CC2,inhibition,[1],Active
same,inhibition,[2],Active
same,inhibition,[3],Active
same,Ki,D(2) dopamine receptor,0.87 µM
same,inhibition,[4],Active
same,inhibition,[5],inactive
same,inhibition,[6],Active
same,inhibition,[7],inactive
same,inhibition,[8],Active
same,Ki,D(3) dopamine receptor,0.544 µM
same,Ki,[9],1.35 µM
same,inhibition,[10],Active
same,inhibition,[11],inactive
same,Ki,[12],1.51 µM
same,inhibition,[13],inactive
